Screening results: PubChem BioAssay, several laboratories
This is a sample that favours compounds with a hit; in the whole collection about 0.41% have one here.
S1P3 antag: blocks the human S1P3 receptor; Q99500; CHO S1P3 NFAT-BLA reporter, FRET fluorescence, antagonist mode; inhibition, % at 4.98 µM; 170,000 tested, 0.27% active;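 active means inhibition above the plate cutoff, the mean inhibition of test wells on that plate plus 3 SD, cut at about 28% in these data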;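 further: cells challenged with S1P at its EC80 of 0.8 µM; blue over green emission ratio from cleaved BLA substrate after 4 h stimulation; 0% = S1P-stimulated wells and 100% = unstimulated DMSO-only wells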
Target sequence (Q99500 whole entry, looked up): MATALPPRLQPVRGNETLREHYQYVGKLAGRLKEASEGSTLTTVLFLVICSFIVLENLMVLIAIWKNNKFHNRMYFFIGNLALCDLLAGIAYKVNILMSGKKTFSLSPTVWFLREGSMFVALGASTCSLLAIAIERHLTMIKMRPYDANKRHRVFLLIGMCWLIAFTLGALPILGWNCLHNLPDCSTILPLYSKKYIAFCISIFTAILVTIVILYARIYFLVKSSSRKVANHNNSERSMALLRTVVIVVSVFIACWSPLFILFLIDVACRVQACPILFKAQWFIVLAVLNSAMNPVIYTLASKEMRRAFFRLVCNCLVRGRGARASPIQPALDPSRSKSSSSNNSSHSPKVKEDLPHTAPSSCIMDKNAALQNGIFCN
CR mimetic SO: lowers age-related superoxide in aged yeast cells; superoxide response (% of plate mean), % at 10 µM; 330,000 tested, 0.18% active; AID 2690; S. cerevisiae aged cells, superoxide DHE fluorescence; hits give low values;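 active means superoxide response under a set limit, about three screen SD below normal, cut at about 65% in these data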;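 further: yeast aged for seven days with compound at 30 °C before DHE staining; 100% = average MFI of all compound-treated wells on the plate with controls excluded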
T cell HTS: T cell immune modulation candidate | 2C CD8+ T cell-vesicle binding, flow cytometry; hits give low values | response (vesicle binding), % at 7 µM | 330,000 tested, 0.068% active;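 active means response, share of CD8 T cells binding vesicles, and their 90th percentile fluorescence all below set limits, cut at about 80% in these data, passing the limit was not always enough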;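 further: values below 100% mean blocked vesicle binding to the CD8+ T cells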
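Test system: purified 2C TCR transgenic mouse naive CD8+ T cells. Probe or stimulus: QL9-peptide-loaded Drosophila micro-vesicles bearing Ld, ICAM-1 and B7-1. Incubation: binding step 1.5 h, 37 °C, antibody labelling 20 min, ice. Measured by: flow cytometry of vesicle-bound cells.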
* = called active by the depositor.

What do the screens show for `CC1CN(C(=O)/C=C/c2ccc(SC(F)F)cc2)CC(C)O1` (stereo not given)?
CR mimetic SO: 84; T cell HTS: 192

What do the screens show for `Cc1nnc(NC(=O)CSc2nnc(Cc3cccn3C)n2-c2cccc(C(F)(F)F)c2)s1`?
S1P3 antag: 88*; CR mimetic SO: 121; T cell HTS: 522

What do the screens show for `C=CCN1C(=O)C(Cc2ccc(F)cc2)S/C1=N/N=C/c1ccco1` (stereo not given)?
S1P3 antag: -13; CR mimetic SO: 80; T cell HTS: 0.0*

How did CCOc1ccc(N/C(SC)=C(/C#N)C(N)=O)cc1 do in these assays?
CR mimetic SO: 115; T cell HTS: 333

How did Cc1cccc(C(=O)OC(C)C(=O)N2CCc3ccccc3C2)c1C (stereo not given) do in these assays?
CR mimetic SO: 101; T cell HTS: 348

Results for CCOC(=O)c1c(NC(=O)CSc2nnnn2-c2ccccc2OCC)sc2c1CC(C)(C)NC2(C)C ?
CR mimetic SO: 89; T cell HTS: 327

Results for CC(c1ccco1)N(C(=O)c1cc(Cl)cc(Cl)c1)c1ccccn1 (stereo not given) ?
CR mimetic SO: 101; T cell HTS: 301

Results for C=CCNC(=S)Nc1sc2c(c1C(N)=O)CCCC2 ?
S1P3 antag: 2; CR mimetic SO: 81; T cell HTS: 47*

Results for Cc1ccc(NC(=O)COC(=O)CCc2c[nH]c3ccccc23)c(C)c1 ?
CR mimetic SO: 104; T cell HTS: 0.0*

What do the screens show for `O=C1OCC2=C1C(c1ccc(F)cc1)c1cc3c(cc1N2)OCCO3` (stereo not given)?
S1P3 antag: 35*

How did CCCc1cc(=O)[nH]c(Nc2ccc(Cl)cc2)n1 do in these assays?
S1P3 antag: 6; CR mimetic SO: 102; T cell HTS: 310

What do the screens show for `O=C(NCCCn1ccnc1)C1CCN(S(=O)(=O)c2ccc(F)cc2)CC1`?
CR mimetic SO: 94; T cell HTS: 295

How did O=C(Nc1cccc(S(=O)(=O)NC2=NCCC2)c1)c1cc(=O)[nH]c2ccccc12 do in these assays?
CR mimetic SO: 120; T cell HTS: 314

What do the screens show for `C=CCn1c(SCC(=O)Nc2cc(NC(C)=O)ccc2OC)nnc1-c1ccccn1`?
S1P3 antag: -26; CR mimetic SO: 112; T cell HTS: 660

What do the screens show for `CCC(C)[C@H](NC(=O)C1CC(=O)N(c2ccc(OC)cc2)C1)C(=O)N1CCCCC1` (stereo not given in full)?
CR mimetic SO: 95; T cell HTS: 649

Results for CCC(CC)COC(=O)C1=C(C)NC(=O)NC1c1ccc(N(C)C)cc1 (stereo not given) ?
CR mimetic SO: 95; T cell HTS: 339

What do the screens show for `COc1ccc(N2CCN(CC(=O)Nc3c(C)cc(C)cc3C)CC2)cc1`?
S1P3 antag: -20; CR mimetic SO: 98; T cell HTS: 711

How did Cc1cc(Cl)c(OCCCN2CCCCC2)c(Br)c1 do in these assays?
S1P3 antag: -9; CR mimetic SO: 107; T cell HTS: 72*

How did COc1ccc(C)cc1NC(=O)CSc1nc2ccccc2nc1N1CCCC1 do in these assays?
CR mimetic SO: 99; T cell HTS: 476

Results for O=C(c1ccc(NS(=O)(=O)c2ccc3[nH]c(=O)[nH]c3c2)cc1)N1CCN(c2ccccc2)CC1 ?
CR mimetic SO: 96; T cell HTS: 271

How did CCc1nc2ccccc2c(=O)n1/N=C/c1ccc(OC)cc1 do in these assays?
CR mimetic SO: 89; T cell HTS: 511

What do the screens show for `CC(=O)Nc1ccc2nc3ccccc3nc2c1`?
S1P3 antag: 5; CR mimetic SO: 52*; T cell HTS: 953

Results for COC(=O)C1=C(N)Oc2cc(C)n(C)c(=O)c2C1c1ccc(Cl)cc1 (stereo not given) ?
S1P3 antag: 71*; CR mimetic SO: 106; T cell HTS: 332

What do the screens show for `O=C1OCCN1C(=O)[C@H]1[C@H](c2ccc(Cl)cc2)C(c2ccc(F)cc2)=NN1c1ccc(Br)cc1`?
CR mimetic SO: 94

Results for CCC(CC)C(=O)Nc1ccc([N+](=O)[O-])cn1 ?
S1P3 antag: 4; CR mimetic SO: 102; T cell HTS: 300
